From ChEMBL document CHEMBL4251617, “Synthesis and anticancer activity of novel water soluble benzimidazole carbamates” (Eur J Med Chem, 2018)
≈ marks a conversion by molar mass, not a printed value. Calls of active or inactive are those of the source. The calls are words filed in the database; no cut-off is given here.

Tests used:
[1] = tested on: A549; experiment: Cytotoxicity against human A549 cells assessed as cell viability at 1 uM after 72 hrs by MTT assay relative to control; format: functional; details: A549, 72 h, read-out: Activity
[2] = tested on: PC-3; experiment: Cytotoxicity against human PC3 cells assessed as cell viability at 10 uM after 72 hrs by MTT assay relative to control; format: functional; details: PC-3, 72 h, read-out: Activity
[3] = tested on: A549; experiment: Cytotoxicity against human A549 cells assessed as cell viability at 10 uM after 72 hrs by MTT assay relative to control; format: functional; details: A549, 72 h, read-out: Activity
[4] = Cytotoxicity against human PC3MLN4 cells assessed as cell viability at 1 uM after 72 hrs by MTT assay relative to control; format: functional; details: read-out: Activity
[5] = Cytotoxicity against human PC3MLN4 cells assessed as cell viability at 10 uM after 72 hrs by MTT assay relative to control; format: functional; details: read-out: Activity
[6] = tested on: PC-3; experiment: Cytotoxicity against human PC3 cells assessed as cell viability at 1 uM after 72 hrs by MTT assay relative to control; format: functional; details: PC-3, 72 h, read-out: Activity
[7] = tested on: A549/TR; experiment: Cytotoxicity against human A549/TR cells assessed as reduction in cell viability after 72 hrs by MTT assay; format: functional, cell-based
Procedure, shortened: (§1)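 Cells seeded per well at 5 X 10^3 (PC3MLN4, A549, Calu1, H157, A549-TR), 6 X 10^3 (PC3) or 8 X 10^3 (SKOV3). SKOV3 grown in McCoy's 5A, others in RPMI-1640, 10% FBS. Next day 2X drug added, 3.2 nM-50 µM five-fold dilutions, 72 hr.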

[8] = organism: Homo sapiens; experiment: Disruption of microtubule dynamics in human PC3MLN4 cells at 1 uM after 48 hrs by immunofluorescence microscopic method; format: cell-based
Procedure, shortened: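 PC3MLN4 cells on coverslips were treated 48 hr at 1 µM. They were fixed in 4% PFA 15 min and permeabilized in 0.2% Triton X-100 8 min. Blocking was 2% goat serum/2% BSA 1 hr. Anti-α-tubulin 1:200 for 1 hr was followed by Alexa Fluor 488 secondary 1:400 for 45 min, with DAPI 500 nM counterstain and imaging at 100X and 200X.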

[9] = organism: Homo sapiens; experiment: Upregulation of Cyclin-B1 protein expression in human PC3MLN4 cells at 1 uM after 24 hrs by Western blot method; format: functional, cell-based
Procedure, shortened: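 PC3MLN4 cells were treated 24 hr and lysed in 50 mM Tris pH 7.5, 150 mM NaCl, 10 mM NaF, 0.5% NP40 with protease inhibitors. Equal protein (BCA) was run on SDS-PAGE and transferred to nitrocellulose, then blocked in 5% milk/TBST. Blots were probed for cyclin B1 with GAPDH as loading control, using HRP secondary and ECL.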

[10] = tested on: Mus musculus; experiment: Toxicity in nude mouse xenografted with human PC3MLN4 cells assessed as reduction in body weight at 30 mg/kg, ip administered every other day 3 times per week for 2 weeks measured 3 times per week during compound dosing relative to control; format: organism-based; set-up: scale not given: the % may be the effect or the level left; details: in vivo, 336 h
Procedure, shortened: (§2)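 PC3MLN4 cells (1 X 10^6) in growth factor reduced Matrigel/HBSS injected subcutaneously between the scapulae of athymic nude mice. Dosing began day 13 at tumor volume about 35 mm3. Randomized groups of 4-5 mice got 30 mg/kg IP in 5% DMSO/HBSS, or vehicle alone. Tumor (calipers) and body weight measured on dosing days and 3 days after last dose. Mean ± SEM, t-test.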

[11] = Kinetic solubility in pH 7.4 PBS buffer sonicated for 30 mins by HPLC-UV method
[12] = tested on: PC-3; experiment: Cytotoxicity against human PC3 cells assessed as reduction in cell viability after 72 hrs by MTT assay; format: functional, cell-based; details: PC-3, 72 h; procedure, shortened: as §1
[13] = tested on: Calu-1; experiment: Cytotoxicity against human Calu1 cells assessed as reduction in cell viability after 72 hrs by MTT assay; format: functional, cell-based; details: Calu-1, 72 h; procedure, shortened: as §1
[14] = physchem; details: PBS buffer, pH 7.4
[15] = Antitumor activity against human PC3MLN4 cells xenografted in nude mouse assessed as reduction in tumor volume at 30 mg/kg, ip administered every other day 3 times per week for 2 weeks; format: functional; procedure, shortened: as §2
[16] = Cytotoxicity against human PC3MLN4 cells assessed as reduction in cell viability after 72 hrs by MTT assay; format: functional, cell-based; procedure, shortened: as §1
[17] = organism: Homo sapiens; experiment: Cell cycle arrest in human PC3MLN4 cells assessed as accumulation at G2/M phase at 1 uM after 24 hrs by propidium iodide staining based flow cytometry; format: functional
Procedure, shortened: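 PC3MLN4 cells seeded 3 X 10^5/well, next day treated 24 hr at 1 µM, nocodazole 1 µM as control. Floating and adherent cells pooled, fixed in cold 70% ethanol 30 min, then PI plus RNase A for 30 min. 15 X 10^3 cells acquired by FACS. G1/S/G2 fractions from Dean-Jett-Fox fit.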

[18] = tested on: SK-OV-3; experiment: Cytotoxicity against human SKOV3 cells assessed as reduction in cell viability after 72 hrs by MTT assay; format: functional, cell-based; details: SK-OV-3, 72 h; procedure, shortened: as §1
[19] = tested on: A549; experiment: Cytotoxicity against human A549 cells assessed as reduction in cell viability after 72 hrs by MTT assay; format: functional, cell-based; details: A549, 72 h; procedure, shortened: as §1
[20] = tested on: NCI-H157; experiment: Cytotoxicity against human NCI-H157 cells assessed as reduction in cell viability after 72 hrs by MTT assay; format: functional, cell-based; details: NCI-H157, 72 h; procedure, shortened: as §1
[21] = Cytotoxicity against human PC3MLN4 cells assessed as reduction in cell viability after 48 hrs by cyquant reagent based fluorescence spectrometric assay; format: functional
Procedure, shortened: (§3)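 3 X 10^5 cells per well seeded overnight, then exposed 48 hr. Cells harvested, washed, frozen at -80 °C overnight, thawed, and CyQuant reagent added with fluorescence read at 485 nm. Survival as % of vehicle-treated cells. EC50 (50% survival reduction) by median-dose effect analysis.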

[22] = tested on: PC-3M; experiment: Cytotoxicity against human PC3M cells assessed as reduction in cell viability after 48 hrs by cyquant reagent based fluorescence spectrometric assay; format: functional; procedure, shortened: as §3
[23] = Selectivity ratio of EC50 for cytotoxicity against human PC3M cells to EC50 for cytotoxicity against human PC3MLN4 cells; format: functional

SMILES	viability at 1 µM [1] [%]	viability at 10 µM [2] [%]	viability at 10 µM [3] [%]	viability at 1 µM [4] [%]	viability at 10 µM [5] [%]	viability at 1 µM [6] [%]	other results
CCCSc1ccc2[nH]c(NC(=O)OCCN(C)C)nc2c1	75.5	37.9	51.8	92.7	42.8	82.5	–
CC(=O)O[C@H]1C(=O)[C@@]2(C)[C@H]([C@H](OC(=O)c3ccccc3)[C@]3(O)C[C@H](OC(=O)[C@H](O)[C@@H](NC(=O)c4ccccc4)c4ccccc4)C(C)=C1C3(C)C)[C@]1(OC(C)=O)CO[C@@H]1C[C@@H]2O [PACLITAXEL]	–	–	–	–	–	–	EC50 [7]: 10.3 µM
CN(C)CCOC(=O)Nc1nc2cc(C(=O)c3ccc(F)cc3)ccc2[nH]1	89.4	90.9	80.4	84.6	97.2	91.2	–
COC(=O)Nc1nc2cc(C(=O)c3cccs3)ccc2[nH]1	–	–	–	–	–	–	Activity [8]: Active; Activity [9]: Active
COC(=O)Nc1nc2ccc(C(=O)c3ccccc3)cc2[nH]1 [MEBENDAZOLE]	–	–	–	–	–	–	Activity [10]: 5%
CCCSc1ccc2[nH]c(NC(=O)OCCCN(C)C)nc2c1	83.8	78.2	89.9	86.7	88.6	95.5	–
CCCSc1ccc2[nH]c(NC(=O)OC3COC3)nc2c1	73.2	84.5	79.2	88.3	83.8	95.2	–
O=C(Nc1nc2cc(Sc3ccccc3)ccc2[nH]1)OC1COC1	75	87.8	74.8	80.2	79.1	107	–
COC(=O)Nc1nc2cc(Oc3cccc(N4CCN(C)CC4)n3)ccc2[nH]1	87.8	52.1	72.6	83	74	98.1	–
COC(=O)Nc1nc2cc(C(=O)c3ccc(N(C)C4COC4)cc3)ccc2[nH]1	50.2	33.6	42.2	34.9	23.2	44.5	Activity [8]: Active; solubility kinetic at 0.5 h [11]: 253 µM (≈ 96.2 µg/mL); Activity [10]: Non-Toxic; EC50 [12]: 1600 nM; EC50 [7]: 3.8 µM; EC50 [13]: 1600 nM; solubility thermodynamic at 24 h [14]: 361 µM (≈ 137 µg/mL); Activity [9]: Active; T/C [15]: 0.36; EC50 [16]: 900 nM; Activity [17]: Active; EC50 [18]: 1000 nM; EC50 [19]: 1400 nM; EC50 [20]: 2400 nM
CCCSc1ccc2[nH]c(NC(=O)OCC3(C)COC3)nc2c1	83.1	79.2	87.6	87.6	89.7	87.2	–
CN(C)CCCOC(=O)Nc1nc2cc(C(=O)c3ccc(F)cc3)ccc2[nH]1	85.4	86.5	88.1	87.3	91	105	–
COC(=O)Nc1nc2cc(C(=O)c3ccccc3)ccc2[nH]1 [MEBENDAZOLE]	61.5	35.8	50.8	53.9	24.9	63.4	Activity [8]: Active; EC50 [12]: 1100 nM; EC50 [21]: 700 nM; EC50 [7]: 1.7 µM; EC50 [13]: 1100 nM; EC50 [22]: 1210 nM; T/C [15]: 0.31; EC50 [16]: 500 nM; Activity [17]: inactive; EC50 [18]: 500 nM; EC50 [19]: 900 nM; EC50 [20]: 3500 nM
CN(C)CCOC(=O)Nc1nc2cc(C(=O)c3ccccc3)ccc2[nH]1	94.4	92.6	89.6	101	98.8	97.3	–
CN(C)CCOC(=O)Nc1nc2cc(Sc3ccccc3)ccc2[nH]1	91.8	35	39.2	98.1	36.6	88.9	–
COC(=O)Nc1nc2cc(Oc3cccc(N4CCN(C)CC4)c3)ccc2[nH]1	77	32.2	47.5	86.3	33.4	73.1	–
COC(=O)Nc1nc2cc(Sc3ccccc3)ccc2[nH]1 [FENBENDAZOLE]	–	–	–	–	–	–	EC50 [21]: 910 nM; Ratio EC50 [23]: 2; EC50 [22]: 2600 nM
COC(=O)Nc1nc2cc(C(=O)c3ccc(F)cc3)ccc2[nH]1 [FLUBENDAZOLE]	–	–	–	–	–	–	EC50 [21]: 670 nM; Ratio EC50 [23]: 2; EC50 [22]: 1430 nM
COC(=O)Nc1nc2cc(C(=O)c3ccccc3N(C)C3COC3)ccc2[nH]1	99	54.8	46.8	100	38.4	101	–
O=C(Nc1nc2cc(C(=O)c3ccccc3)ccc2[nH]1)OC1COC1	68	65.5	62	70.6	66.8	90.9	–
CCCSc1ccc2[nH]c(NC(=O)OC)nc2c1 [ALBENDAZOLE]	–	–	–	–	–	–	EC50 [21]: 580 nM; Ratio EC50 [23]: 2; EC50 [22]: 1150 nM
